{"source": "ChEMBL document CHEMBL3098028", "about": "“Synthesis and in vitro and in vivo pharmacological evaluation of new 4-aminoquinoline-based compounds” (ACS Med Chem Lett, 2013)", "key": {"[1]": {"tested_on": "CHO", "assay": "Cytotoxicity against CHO cells", "format": "cell-based", "details": "Cricetulus griseus"}, "[2]": {"biological_target": "Cytochrome P450 2E1 (Homo sapiens, UniProt P05181)", "sequence (P05181 whole entry)": "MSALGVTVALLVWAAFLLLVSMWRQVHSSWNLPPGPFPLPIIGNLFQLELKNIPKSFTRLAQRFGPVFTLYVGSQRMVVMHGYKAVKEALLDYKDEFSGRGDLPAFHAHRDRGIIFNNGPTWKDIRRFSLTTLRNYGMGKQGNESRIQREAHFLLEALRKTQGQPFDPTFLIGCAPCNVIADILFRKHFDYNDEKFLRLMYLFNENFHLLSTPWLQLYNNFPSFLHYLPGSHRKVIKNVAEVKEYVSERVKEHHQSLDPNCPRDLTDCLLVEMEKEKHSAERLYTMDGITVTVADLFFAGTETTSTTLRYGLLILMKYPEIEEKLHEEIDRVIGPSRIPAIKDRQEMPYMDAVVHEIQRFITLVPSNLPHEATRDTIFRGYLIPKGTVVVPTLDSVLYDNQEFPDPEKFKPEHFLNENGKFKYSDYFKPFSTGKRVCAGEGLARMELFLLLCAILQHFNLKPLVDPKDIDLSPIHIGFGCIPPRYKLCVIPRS", "assay": "Inhibition of CYP2E1 in human liver microsomes assessed as chlorzoxazone 6-hydroxylation after 20 mins by LC-MS/MS analysis", "format": "ADME"}, "[3]": {"biological_target": "T1, Cytochrome P450 2B6 (Homo sapiens, UniProt P20813)", "T1 sequence (P20813 whole entry)": "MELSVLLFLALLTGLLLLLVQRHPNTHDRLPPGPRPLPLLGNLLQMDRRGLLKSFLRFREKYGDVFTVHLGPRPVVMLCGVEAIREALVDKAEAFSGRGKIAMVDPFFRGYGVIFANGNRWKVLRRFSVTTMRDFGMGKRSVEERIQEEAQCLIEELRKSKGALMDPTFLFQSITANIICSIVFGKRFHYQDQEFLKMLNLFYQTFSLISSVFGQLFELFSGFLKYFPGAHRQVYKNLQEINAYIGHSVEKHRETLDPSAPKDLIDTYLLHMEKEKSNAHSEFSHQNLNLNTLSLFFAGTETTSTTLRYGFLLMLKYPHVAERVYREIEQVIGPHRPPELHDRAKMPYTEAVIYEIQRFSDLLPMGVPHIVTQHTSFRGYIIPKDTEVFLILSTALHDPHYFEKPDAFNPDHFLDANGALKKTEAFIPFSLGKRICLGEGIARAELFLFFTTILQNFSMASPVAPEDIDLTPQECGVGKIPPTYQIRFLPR", "assay": "Inhibition of CYP2B6 in human liver microsomes assessed as bupropion hydroxylation after 20 mins by LC-MS/MS analysis", "format": "ADME"}, "[4]": {"biological_target": "T2, Cytochrome P450 2A6 (Homo sapiens, UniProt P11509)", "T2 sequence (P11509 whole entry)": "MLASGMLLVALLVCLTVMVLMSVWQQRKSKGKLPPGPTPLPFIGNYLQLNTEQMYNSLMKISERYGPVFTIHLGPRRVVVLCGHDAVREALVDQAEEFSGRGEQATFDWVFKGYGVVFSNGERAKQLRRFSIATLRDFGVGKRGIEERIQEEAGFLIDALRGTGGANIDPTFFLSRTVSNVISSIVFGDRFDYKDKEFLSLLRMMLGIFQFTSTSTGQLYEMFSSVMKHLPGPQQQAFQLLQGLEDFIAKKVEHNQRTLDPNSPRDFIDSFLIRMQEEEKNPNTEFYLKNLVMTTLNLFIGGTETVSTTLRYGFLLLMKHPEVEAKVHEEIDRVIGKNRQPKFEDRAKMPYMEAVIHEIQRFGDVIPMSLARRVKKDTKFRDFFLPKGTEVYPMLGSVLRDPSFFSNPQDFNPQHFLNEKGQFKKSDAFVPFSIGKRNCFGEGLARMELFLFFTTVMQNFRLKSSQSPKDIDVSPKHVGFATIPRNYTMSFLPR", "assay": "Inhibition of CYP2A6 in human liver microsomes assessed as coumarin 7-hydroxylation after 20 mins by LC-MS/MS analysis", "format": "ADME"}, "[5]": {"biological_target": "T3, Cytochrome P450 1A2 (Homo sapiens, UniProt P05177)", "T3 sequence (P05177 whole entry)": "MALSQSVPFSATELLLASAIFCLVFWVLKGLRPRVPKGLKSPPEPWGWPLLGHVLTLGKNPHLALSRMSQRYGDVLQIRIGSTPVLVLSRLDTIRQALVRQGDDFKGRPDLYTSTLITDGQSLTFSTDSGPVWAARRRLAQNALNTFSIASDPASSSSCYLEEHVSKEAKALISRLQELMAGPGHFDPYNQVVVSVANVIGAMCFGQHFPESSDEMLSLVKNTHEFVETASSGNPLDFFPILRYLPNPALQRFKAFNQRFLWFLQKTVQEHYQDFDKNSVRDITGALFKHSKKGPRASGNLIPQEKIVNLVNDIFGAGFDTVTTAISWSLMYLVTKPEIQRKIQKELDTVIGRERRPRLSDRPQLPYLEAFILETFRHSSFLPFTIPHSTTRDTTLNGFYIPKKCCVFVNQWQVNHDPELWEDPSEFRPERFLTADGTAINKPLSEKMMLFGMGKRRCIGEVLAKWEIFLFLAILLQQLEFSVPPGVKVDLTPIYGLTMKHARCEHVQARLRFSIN", "assay": "Inhibition of CYP1A2 in human liver microsomes assessed as phenacetin O-deethylation after 20 mins by LC-MS/MS analysis", "format": "ADME"}, "[6]": {"biological_target": "Cytochrome P450 3A4 (Homo sapiens, UniProt P08684)", "sequence (P08684 whole entry)": "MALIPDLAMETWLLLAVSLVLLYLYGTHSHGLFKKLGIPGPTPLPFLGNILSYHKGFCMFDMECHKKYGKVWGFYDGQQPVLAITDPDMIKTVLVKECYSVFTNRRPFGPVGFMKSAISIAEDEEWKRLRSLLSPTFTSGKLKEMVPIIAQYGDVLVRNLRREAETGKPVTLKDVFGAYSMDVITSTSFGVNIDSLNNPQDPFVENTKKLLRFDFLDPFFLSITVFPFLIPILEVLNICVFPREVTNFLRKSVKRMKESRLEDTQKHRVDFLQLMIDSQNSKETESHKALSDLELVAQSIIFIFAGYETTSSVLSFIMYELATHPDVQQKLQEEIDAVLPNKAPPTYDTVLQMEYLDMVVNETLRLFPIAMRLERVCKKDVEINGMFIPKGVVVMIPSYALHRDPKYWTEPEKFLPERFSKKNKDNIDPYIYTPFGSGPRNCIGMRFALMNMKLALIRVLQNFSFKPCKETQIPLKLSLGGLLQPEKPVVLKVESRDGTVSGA", "assay": "Inhibition of CYP3A4 in human liver microsomes assessed as midazolam 1'-hydroxylation and testosterone 6beta-hydroxylation after 20 mins by LC-MS/MS analysis", "format": "ADME"}, "[7]": {"biological_target": "Cytochrome P450 2C19 (Homo sapiens, UniProt P33261)", "sequence (P33261 whole entry)": "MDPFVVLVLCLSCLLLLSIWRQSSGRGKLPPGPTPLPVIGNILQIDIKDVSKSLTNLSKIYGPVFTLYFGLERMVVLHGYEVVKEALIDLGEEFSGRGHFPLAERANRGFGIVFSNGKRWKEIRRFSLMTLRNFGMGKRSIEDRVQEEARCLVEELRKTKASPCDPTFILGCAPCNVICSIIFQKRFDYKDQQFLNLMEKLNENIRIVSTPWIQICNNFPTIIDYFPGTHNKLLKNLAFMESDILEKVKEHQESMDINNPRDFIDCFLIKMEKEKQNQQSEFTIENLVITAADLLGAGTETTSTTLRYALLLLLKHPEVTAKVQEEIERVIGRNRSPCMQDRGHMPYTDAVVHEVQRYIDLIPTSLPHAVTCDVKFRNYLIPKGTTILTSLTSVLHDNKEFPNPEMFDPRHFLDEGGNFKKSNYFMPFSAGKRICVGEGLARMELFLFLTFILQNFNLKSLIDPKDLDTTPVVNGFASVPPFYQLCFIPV", "assay": "Inhibition of CYP2C19 in human liver microsomes assessed as S-mephenytoin 4'-hydroxylation after 20 mins by LC-MS/MS analysis", "format": "ADME"}, "[8]": {"biological_target": "Cytochrome P450 2D6 (Homo sapiens, UniProt P10635)", "sequence (P10635 whole entry)": "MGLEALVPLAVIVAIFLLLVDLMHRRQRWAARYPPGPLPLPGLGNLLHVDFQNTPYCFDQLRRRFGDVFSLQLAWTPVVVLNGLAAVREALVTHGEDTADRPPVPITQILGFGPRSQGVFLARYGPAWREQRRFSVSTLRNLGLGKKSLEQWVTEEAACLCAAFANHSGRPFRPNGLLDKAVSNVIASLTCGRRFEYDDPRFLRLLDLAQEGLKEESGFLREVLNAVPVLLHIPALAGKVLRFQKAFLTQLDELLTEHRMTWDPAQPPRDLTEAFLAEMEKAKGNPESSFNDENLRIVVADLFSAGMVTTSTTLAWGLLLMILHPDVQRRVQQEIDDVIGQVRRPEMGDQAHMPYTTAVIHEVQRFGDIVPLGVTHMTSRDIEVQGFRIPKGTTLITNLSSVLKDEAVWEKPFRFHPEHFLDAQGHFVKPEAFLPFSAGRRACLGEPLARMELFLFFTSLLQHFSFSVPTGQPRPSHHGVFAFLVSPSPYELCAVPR", "assay": "Inhibition of CYP2D6 in human liver microsomes assessed as bufuralol 1'-hydroxylation after 20 mins by LC-MS/MS analysis", "format": "ADME"}, "[9]": {"biological_target": "Cytochrome P450 2C9 (Homo sapiens, UniProt P11712)", "sequence (P11712 whole entry)": "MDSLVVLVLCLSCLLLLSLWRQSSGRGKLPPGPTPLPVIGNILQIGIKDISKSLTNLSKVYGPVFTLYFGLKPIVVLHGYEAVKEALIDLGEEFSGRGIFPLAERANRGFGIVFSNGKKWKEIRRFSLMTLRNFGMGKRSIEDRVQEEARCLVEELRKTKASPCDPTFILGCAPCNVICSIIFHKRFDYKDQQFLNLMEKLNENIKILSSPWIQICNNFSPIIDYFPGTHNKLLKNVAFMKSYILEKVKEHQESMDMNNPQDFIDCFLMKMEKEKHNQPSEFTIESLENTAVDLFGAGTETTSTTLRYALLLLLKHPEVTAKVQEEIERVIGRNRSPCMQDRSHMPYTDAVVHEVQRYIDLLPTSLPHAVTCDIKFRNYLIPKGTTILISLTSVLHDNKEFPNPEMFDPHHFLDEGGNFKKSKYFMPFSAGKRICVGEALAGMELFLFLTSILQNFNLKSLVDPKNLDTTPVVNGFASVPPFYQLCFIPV", "assay": "Inhibition of CYP2C9 in human liver microsomes assessed as diclofenac 4'-hydroxylation after 20 mins by LC-MS/MS analysis", "format": "ADME"}, "[10]": {"biological_target": "T4, Cytochrome P450 2C8 (Homo sapiens, UniProt P10632)", "T4 sequence (P10632 whole entry)": "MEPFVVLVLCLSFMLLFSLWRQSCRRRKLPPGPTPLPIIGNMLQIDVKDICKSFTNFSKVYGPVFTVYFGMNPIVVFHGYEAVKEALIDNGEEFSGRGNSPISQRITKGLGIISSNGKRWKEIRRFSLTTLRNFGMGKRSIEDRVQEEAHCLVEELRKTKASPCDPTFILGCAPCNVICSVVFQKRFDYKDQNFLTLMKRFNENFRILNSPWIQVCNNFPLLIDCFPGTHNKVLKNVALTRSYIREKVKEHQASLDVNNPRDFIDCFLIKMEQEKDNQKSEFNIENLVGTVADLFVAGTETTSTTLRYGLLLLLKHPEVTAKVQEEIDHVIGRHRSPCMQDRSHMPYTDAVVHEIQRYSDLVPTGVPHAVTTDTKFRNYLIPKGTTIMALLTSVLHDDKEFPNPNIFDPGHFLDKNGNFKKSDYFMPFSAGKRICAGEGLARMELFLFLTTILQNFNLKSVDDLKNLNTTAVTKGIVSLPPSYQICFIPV", "assay": "Inhibition of CYP2C8 in human liver microsomes assessed as paclitaxel 6alpha-hydroxylation after 20 mins by LC-MS/MS analysis", "format": "ADME"}, "[11]": {"assay": "Kinetic solubility of the compound in 0.01 M HCl at pH 2 after 2 hrs by HPLC analysis", "format": "physicochemical", "details": "read-out: Kinetic_solubility"}, "[12]": {"assay": "Kinetic solubility of the compound in phosphate buffered saline at pH 7.4 after 2 hrs by HPLC analysis", "format": "physicochemical", "details": "read-out: Kinetic_solubility"}, "[13]": {"tested_on": "Plasmodium falciparum", "assay": "Resistance index, ratio of IC50 for chloroquine-resistant Plasmodium falciparum K1 to IC50 for chloroquine-sensitive Plasmodium falciparum 3D7", "format": "functional"}, "[14]": {"tested_on": "Plasmodium falciparum", "assay": "Antiplasmodial activity against chloroquine-resistant Plasmodium falciparum W2 after 24 hrs by [3H]hypoxanthine incorporation assay", "format": "functional, organism-based", "summary_of_the_method": "(§1)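 Antiplasmodial testing was done at the Swiss Tropical and Public Health Institute. Chloroquine, the reference drug, was tested as its diphosphate salt.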"}, "[15]": {"tested_on": "Plasmodium falciparum", "assay": "Antiplasmodial activity against chloroquine-resistant Plasmodium falciparum K1 after 24 hrs by [3H]hypoxanthine incorporation assay", "format": "functional, organism-based", "summary_of_the_method": "as §1"}, "[16]": {"tested_on": "Plasmodium falciparum", "assay": "Antiplasmodial activity against chloroquine-sensitive Plasmodium falciparum 3D7 after 24 hrs by [3H]hypoxanthine incorporation assay", "format": "functional, organism-based", "summary_of_the_method": "as §1"}}, "data": [{"smiles": "Cc1ccc(C(NCCNc2ccnc3cc(Cl)ccc23)c2nnnn2C(C)(C)C)cc1", "note": "(stereo unspecified)", "values": [{"measurement": "IC50", "setting": "[1]", "value": 185, "unit": "µM"}, {"measurement": "IC50", "setting": "[2]", "value": "> 20", "unit": "µM"}, {"measurement": "IC50", "setting": "[3]", "value": "> 20", "unit": "µM"}, {"measurement": "IC50", "setting": "[4]", "value": "> 20", "unit": "µM"}, {"measurement": "IC50", "setting": "[5]", "value": "> 20", "unit": "µM"}, {"measurement": "IC50", "setting": "[6]", "value": 0.17, "unit": "µM"}, {"measurement": "IC50", "setting": "[7]", "value": "> 20", "unit": "µM"}, {"measurement": "IC50", "setting": "[8]", "value": 9.88, "unit": "µM"}, {"measurement": "IC50", "setting": "[9]", "value": 10.3, "unit": "µM"}, {"measurement": "IC50", "setting": "[10]", "value": 3.98, "unit": "µM"}, {"measurement": "solubility kinetic at 2 h", "setting": "[11]", "value": 127, "unit": "µM"}, {"measurement": "solubility kinetic at 2 h", "setting": "[12]", "value": 39.6, "unit": "µM"}, {"measurement": "Ratio IC50", "setting": "[13]", "value": 2}, {"measurement": "IC50", "setting": "[14]", "value": 0.0311, "unit": "µM"}, {"measurement": "IC50", "setting": "[15]", "value": 0.002, "unit": "µM"}, {"measurement": "IC50", "setting": "[16]", "value": 0.001, "unit": "µM"}]}]}
